# According to paper PMC2647857 (Journal of the American Chemical Society, 2009):
# Values joined by “and” are separate entries in the source; they are usually repeats but may differ in a detail not shown here. Identical values can stand only once. Like-named read-outs stand apart in the source and are kept apart here.
# What was measured:
# NP1-E55Q = NP1-E55Q (Rhodnius prolixus, UniProt Q26239, E78Q); assay: biochemical; format: binding
# [1] = Imidazole binding constant to Fe; set-up: species or system Rhodnius prolixus
# [2] = Spectroelectrochemical midpoint potential, ligand-free; format: physicochemical, Rhodnius prolixus; conditions: for ΔEm = Em(mutant)−Em(standard) / Em: ligand-free
# [3] = Spectroelectrochemical midpoint potential of the NO complex; format: physicochemical, Rhodnius prolixus; conditions: for ΔpHΔ(Em,NO) = ΔEm,NO(pH7.5) − ΔEm,NO(pH5.5) / ΔEm,NO = Em(mutant)−Em(standard) / Em,NO: NO bound
# How it was run: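 Spectroelectrochemistry of ~0.05 mM E. coli-expressed protein in 0.1 M sodium phosphate or acetate at pH 5.5, 6.5 and 7.5, 27 ± 1 °C. SNAP supplied NO at a level fully complexing both oxidation states. Ag/AgCl reference ([…] mV vs SHE). Absorbance versus applied potential fit to Nernst equation; pH dependence and mutant−standard differences derived.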
# [4] = Histamine binding constant to Fe; set-up: species or system Rhodnius prolixus; conditions: pH 7.5
# [5] = NO bound, cited from earlier work
# [6] = ligand-free, cited from earlier work
# [7] = read-out: Kd for NO dissociation, Fe(III), cited from earlier work
# [8] = NO binding constant to Fe; set-up: species or system Rhodnius prolixus; conditions: pH 7.5
# NP1-E55Q, sequence (Q26239 24-207 E78Q): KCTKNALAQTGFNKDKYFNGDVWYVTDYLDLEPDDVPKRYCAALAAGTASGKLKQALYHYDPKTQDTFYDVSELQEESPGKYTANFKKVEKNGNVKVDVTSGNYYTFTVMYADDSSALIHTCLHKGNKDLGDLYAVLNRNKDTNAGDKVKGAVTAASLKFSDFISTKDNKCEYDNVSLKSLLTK
Compound,ΔEm = Em(mutant)−Em(standard) ([2]; pH 5.5) [mV],"Em ([2]; pH 5.5, 27 °C) [mV vs. SHE]",ΔEm = Em(mutant)−Em(standard) ([2]; pH 6.5) [mV],"Em ([2]; pH 6.5, 27 °C) [mV vs. SHE]",ΔEm = Em(mutant)−Em(standard) ([2]; pH 7.5) [mV],"Em ([2]; pH 7.5, 27 °C) [mV vs. SHE]","ΔpHΔ(Em,NO) = ΔEm,NO(pH7.5) − ΔEm,NO(pH5.5) [3] [mV]","ΔEm,NO = Em(mutant)−Em(standard) ([3]; pH 5.5)","Em,NO ([3]; pH 5.5, 27 °C) [mV vs. SHE]","ΔEm,NO = Em(mutant)−Em(standard) ([3]; pH 6.5) [mV]","Em,NO ([3]; pH 6.5, 27 °C) [mV vs. SHE]","ΔEm,NO = Em(mutant)−Em(standard) ([3]; pH 7.5)","Em,NO ([3]; pH 7.5, 27 °C) [mV vs. SHE]",further results
"c1c[nH]cn1 [imidazole, imidazole (ImH)]",–,–,–,–,–,–,–,–,–,–,–,–,–,Kd (NP1-E55Q): 0.2 µM
"NP2-D1A,D29A: site-directed mutant of NP2-D1A, D29 replaced by Ala",−17±3,−334±3,19±6,−308±3,12±3,−313±1,50±3,−28±2 mV,20±1,26±2,36±1,22±2 mV,2±1,binding constant of imidazole larger than that of histamine ([1]; pH 7.5): 1.3 log units
"NP2-D1A,D31A: site-directed mutant of NP2-D1A, D31 replaced by Ala",−55±6,−373±6,−45±9,−372±8,−41±4,−366±3,22±3,−10±2 mV,38±2,−3±2,7±2,12±3 mV,−8±2,–
"NP2-D1A,D36A: site-directed mutant of NP2-D1A, D36 replaced by Ala",25±4,−293±3,11±7,−315±4,18±5,−307±4,39±5,−12±4 mV,36±4,20±2,30±2,28±3 mV,8±2,–
"NP2-D1A,D89A: site-directed mutant of NP2-D1A, D89 replaced by Ala",34±3,−284±3,23±7,−304±4,5±4,−320±3,33±3,3 mV and 3±2 mV,–,9±2,19±1,37 mV and 37±2 mV,17±2,–
"NP2-D1A,D99A: site-directed mutant of NP2-D1A, D99 replaced by Ala",14±4,−304±4,13±6,−314±1,−12±5,−337±4,21±2,−10±2 mV,38±1,−1±3,9±2,11±2 mV,−9±1,–
"NP2-D1A,D128A: site-directed mutant of NP2-D1A, D128 replaced by Ala",7±4,−311±4,–,–,−57±4,−382±3,38±4,−16±4 mV,32±3,−8±2,2±1,22±2 mV,2±1,–
"NP2-D1A,E53Q: site-directed mutant of NP2-D1A, buried E53 replaced by Gln",–,–,–,–,10±4,−316±3,64±4,40±3 mV,88±3,95±2,105±1,104 mV and 104±3 mV,84±2,–
"NP2-D1A,E100A: site-directed mutant of NP2-D1A, E100 replaced by Ala",6±6,−312±6,17±7,−310±3,−32±6,−357±5,24±3,−5±2 mV,43±2,−5±2,5±1,19±2 mV,0±1,larger histamine binding constant than standard [4]: 0.7 log units
"NP2-D1A,E124A: site-directed mutant of NP2-D1A, E124 replaced by Ala",125±4,−193±4,–,–,7±4,−318±2,−2±6,4±5 mV,52±5,–,–,2±3 mV,−18±3,increase in imidazole binding constant ([1]; at both pH values (5.5 and 7.5)): 0.7 log units
"NP2-D1A,K127A: site-directed mutant of NP2-D1A, K127 replaced by Ala",−9±5,−327±5,−2±6,−329±3,−54±4,−379±2,27±5,−27±3 mV,21±2,−4±2,6±2,–,−20±4,"midpoint potential more negative with respect to NP2-D1A ([2]; pH 7.5, absence of NO): 54 mV"
"NP2-D1A: D1A mutant of NP2 with M0 cleaved during expression, used as standard",–,–,–,–,–,–,–,–,–,–,–,–,–,"Em,NO ([5]; pH 5.5, 27 °C ref 20): 48±1 mV vs. SHE; Em,NO ([5]; pH 6.5, 27 °C ref 20): 10±1 mV vs. SHE; Em,NO ([5]; pH 7.5, 27 °C ref 20): −20±1 mV vs. SHE; Em ([6]; pH 5.5, 27 °C ref 20): −318±1 mV vs. SHE; Em ([6]; pH 6.5, 27 °C ref 20): −327±6 mV vs. SHE; Em ([6]; pH 7.5, 27 °C ref 20): −325±3 mV vs. SHE; decrease of NO-bound Em between pH 5.5 and 7.5 ([3]; NO complex): 68 mV; pH dependence of Em, negative shift ([3]; NO complex, pH 5.5–7.5 range): 34 mV/pH unit"
NP2–M0D1: recombinant wild-type nitrophorin 2 expressed with the N-terminal methionine present,–,–,–,–,–,–,–,–,–,–,–,–,–,"Kd ([7]; pH 5.5 ref 19): 0.001 µM; Kd ([7]; pH 7.5 ref 19): 0.02 µM; NO formation constant Kf, Fe(III) form [8]: 2e+08 M⁻¹; Kd ([8]; read-out: NO dissociation constant Kd, Fe(III) form): 0.005 µM"
